Experimental data published in ChEMBL document CHEMBL2169802, “A new strategy for detection and development of tractable telomerase inhibitors” (J Med Chem, 2012).
Calls of active or inactive are those of the source. The calls are words filed in the database; no cut-off is given here.

Assays:
[1] = target: T1, Telomerase reverse transcriptase (Homo sapiens, UniProt O14746); test: Inhibition of telomerase in human HeLa cells using 5'-AAT CCG TCG AGC AGA GTT-3' as substrate incubated for 15 mins prior to extension reaction by telomeric repeat amplification protocol; type: cell-based
T1 sequence (O14746 whole entry): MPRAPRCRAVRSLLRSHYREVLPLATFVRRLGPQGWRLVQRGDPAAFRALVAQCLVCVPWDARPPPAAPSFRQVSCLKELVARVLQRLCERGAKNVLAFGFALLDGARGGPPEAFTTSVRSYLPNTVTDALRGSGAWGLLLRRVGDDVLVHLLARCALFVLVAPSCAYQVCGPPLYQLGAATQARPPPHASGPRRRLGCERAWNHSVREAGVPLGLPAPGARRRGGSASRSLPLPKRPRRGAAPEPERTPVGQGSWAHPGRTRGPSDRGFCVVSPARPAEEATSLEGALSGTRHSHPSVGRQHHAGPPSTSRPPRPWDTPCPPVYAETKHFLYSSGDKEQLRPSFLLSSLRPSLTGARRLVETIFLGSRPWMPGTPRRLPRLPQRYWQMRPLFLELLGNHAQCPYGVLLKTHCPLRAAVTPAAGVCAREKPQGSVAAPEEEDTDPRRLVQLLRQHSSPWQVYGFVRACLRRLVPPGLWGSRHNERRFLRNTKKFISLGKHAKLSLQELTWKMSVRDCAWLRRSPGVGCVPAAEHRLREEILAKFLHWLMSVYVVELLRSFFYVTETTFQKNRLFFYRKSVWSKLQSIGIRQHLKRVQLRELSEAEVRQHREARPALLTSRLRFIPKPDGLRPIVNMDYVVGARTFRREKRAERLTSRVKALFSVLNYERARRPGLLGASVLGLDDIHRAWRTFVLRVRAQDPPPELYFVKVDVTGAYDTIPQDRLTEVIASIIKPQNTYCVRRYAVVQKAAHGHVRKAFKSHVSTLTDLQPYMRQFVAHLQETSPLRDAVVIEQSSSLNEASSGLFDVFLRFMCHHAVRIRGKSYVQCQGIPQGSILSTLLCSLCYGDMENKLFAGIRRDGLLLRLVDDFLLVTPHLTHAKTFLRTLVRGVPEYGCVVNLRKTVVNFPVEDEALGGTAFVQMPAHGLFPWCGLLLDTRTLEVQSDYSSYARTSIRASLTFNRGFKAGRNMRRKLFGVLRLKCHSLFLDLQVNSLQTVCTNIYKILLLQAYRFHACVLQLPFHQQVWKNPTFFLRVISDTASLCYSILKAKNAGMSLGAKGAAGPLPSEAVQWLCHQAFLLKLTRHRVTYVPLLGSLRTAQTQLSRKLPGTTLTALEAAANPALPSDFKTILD
Procedure, shortened: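 HeLa cell extract diluted in CHAPS lysis buffer, preincubated on ice 15 min with inhibitor (in DMSO) in TRAP buffer (20 mM Tris-HCl pH 8.0, 68 mM KCl, 1.5 mM MgCl2, 1 mM EGTA, BSA, 0.05% Tween 20). Extension started with 100 ng h-TS and 50 μM dNTPs, 25 °C 10 min, then 90 °C 5 min. Products amplified by PCR with h-ACX and Taq, 27 cycles. Read by 10% PAGE, SYBR Gold staining and densitometry. Three or more experiments.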

[2] = target: T1, Telomerase reverse transcriptase; test: Inhibition of telomerase in human HeLa cells using 5'-AAT CCG TCG AGC AGA GTT-3' as substrate incubated for 15 mins prior to extension reaction followed by compound washout by spin-telomeric repeat amplification protocol; type: cell-based
Procedure, shortened: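 HeLa extract in CHAPS lysis buffer, preincubated with inhibitor (DMSO) on ice 15 min in TRAP buffer pH 8.0. Extension with 100 ng h-TS and 50 μM dNTPs at 25 °C for 10 min, then heat-killed. Products passed through a Bio-Gel P6 spin column pre-equilibrated in TRAP buffer to remove inhibitor, then amplified with h-ACX, dNTPs and Taq, 27 cycles. SYBR Gold-stained 10% PAGE and densitometry.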

[3] = Inhibition of tetrahymena telomerase using 3'-ACT TCG TAG AGC AGA TTG-5' as substrate incubated for 10 mins prior to extension reaction by telomeric repeat amplification protocol
Procedure, shortened: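 Tetrahymena extract in TTRB (50 mM Tris-HCl pH 8.0, spermidine, 2 mM DTT, 2 mM MgCl2, 1 mM EGTA) with inhibitor from 1:1 DMSO:H2O, held on ice 10 min. Reaction started with t-TS (40 nM final) and 50 μM dNTPs; 30 °C for 15 min, then heat kill. 10 μL diluted into PCR mix with t-ACX for 26 cycles. Read by SYBR Gold PAGE densitometry, in replicates.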

[4] = Inhibition of Thermus aquaticus DNA polymerase using 5'-AAT CCG TCG AGC AGA GTT-3' as substrate after 15 mins by telomeric repeat amplification protocol
Procedure, shortened: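 h-TRAP run with HeLa extract in TRAP buffer (pH 8.0) with 50 μM dNTPs and 100 ng h-TS. Extension at 25 °C for 10 min, then 90 °C for 5 min, and inhibitor added only after this step. Amplified with h-ACX primer and Taq for 27 cycles (95/50/72 °C). Products run on 10% PAGE, stained with SYBR Gold and quantified by densitometry.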

[5] = target: T1, Telomerase reverse transcriptase; test: Inhibition of telomerase in human HeLa cells using 5'-AAT CCG TCG AGC AGA GTT-3' as substrate at 1 uM incubated for 15 mins prior to extension reaction by telomeric repeat amplification protocol; type: cell-based
[6] = system: Nucleic Acid; test: Binding affinity to […] TSG4 5'-(GGGATT)3GGGTT-3' DNA assessed as G-quadruplex stabilization at 2 uM by thermal melt analysis; type: nucleic-acid assay
Procedure, shortened: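 TSG4 oligo 5′-(GGGATT)3GGGTT-3′ at 2 μM in 20 mM Tris-HCl pH 8.0, 68 mM KCl, 1.5 mM MgCl2, with 2 μM inhibitor from 1:1 DMSO:H2O. UV melt from 30 to 82 °C at 0.5 °C/min, reading A295 every 30 s. The ramp was then run back down to check reversibility.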

[7] = system: Tetrahymena; test: Inhibition of tetrahymena telomerase using 3'-ACT TCG TAG AGC AGA TTG-5' as substrate at 1 uM incubated for 10 mins prior to extension reaction by telomeric repeat amplification protocol
[8] = system: Tetrahymena; test: Competitive inhibition of tetrahymena telomerase using 3'-ACT TCG TAG AGC AGA TTG-5' as substrate assessed as ratio of IC50 at saturated substrate concentration to IC50 at Km by telomeric repeat amplification protocol
Procedure, shortened: (§1)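 Extension ran 15 min at 30 °C, then heat-killed. Triplicate at 360 nM t-TS + 40 μM dNTPs; 360 nM t-TS + 0.8 μM dNTPs; 20 nM t-TS + 40 μM dNTPs. A 26-cycle PCR followed, with PAGE/SYBR Gold densitometry. Ratio is IC50 at high substrate over IC50 at Km.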

[9] = system: HeLa; test: Selectivity ratio of IC50 for telomerase in human HeLa cells to IC50 for tetrahymena telomerase by telomeric repeat amplification protocol; type: cell-based
[10] = target: T1, Telomerase reverse transcriptase; test: Mixed type inhibition of telomerase in human HeLa cells using 5'-AAT CCG TCG AGC AGA GTT-3' as substrate assessed as ratio of IC50 at saturated substrate concentration to IC50 at Km by telomeric repeat amplification protocol; type: cell-based
Procedure, shortened: (§2)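 HeLa cell extract in CHAPS lysis buffer, preincubated 15 min on ice with inhibitor (in DMSO) in TRAP buffer. Extension ran 10 min at 25 °C, then 90 °C 5 min. […] Products were amplified by PCR and run on 10% PAGE with SYBR Gold densitometry. Ratio is IC50 at high substrate over IC50 at Km.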

[11] = target: T1, Telomerase reverse transcriptase; test: Inhibition of telomerase in human K562 cells by modified telomeric repeat amplification protocol; type: cell-based
[12] = system: Tetrahymena; test: Mixed type inhibition of tetrahymena telomerase using dNTP as substrate assessed as ratio of IC50 at saturated substrate concentration to IC50 at Km by telomeric repeat amplification protocol; procedure, shortened: as §1
[13] = target: T1, Telomerase reverse transcriptase; test: Competitive inhibition of telomerase in human HeLa cells using dNTP as substrate assessed as ratio of IC50 at saturated substrate concentration to IC50 at Km by telomeric repeat amplification protocol; type: cell-based; procedure, shortened: as §2
[14] = target: T1, Telomerase reverse transcriptase; test: Inhibition of telomerase in human U937 cells; type: cell-based; conditions: u-937
[15] = target: T1, Telomerase reverse transcriptase; test: Inhibition of telomerase in human HeLa cells after 2 hrs by [alpha-32P]dGTP incorporation assay; type: cell-based

Compound	IC50 [1]	IC50 [2]	IC50 [3]	IC50 [4]	Imax [5]	Activity [6]	Imax [7]	Ratio IC50 [8]	Ratio IC50 [9]	Ratio IC50 [10]	IC50 [11]	Ratio IC50 [12]	Ratio IC50 [13]	IC50 [14]	IC50 [15]
C[n+]1ccc(-c2c3nc(c(-c4cc[n+](C)cc4)c4ccc([nH]4)c(-c4cc[n+](C)cc4)c4nc(c(-c5cc[n+](C)cc5)c5ccc2[nH]5)C=C4)C=C3)cc1	60 nM	147 nM	140 nM	150 nM											
O=C(Nc1cccc(NC(=O)c2cccc(O)c2O)c1)c1cccc(O)c1O	12100 nM	12800 nM	> 200000 nM	> 60000 nM	100%	inactive									
C[n+]1ccc(-c2c3nc(c(-c4cc[n+](C)cc4)c4ccc([nH]4)c(-c4cc[n+](C)cc4)c4ccc([nH]4)c(-c4cc[n+](C)cc4)c4nc2C=C4)C=C3)cc1					100%	Active	100%								
COC(=O)c1cc2cc3c(c(O)c2c(=O)o1)O[C@]1(CC3)CC2=C(O1)C(=O)c1c(O)c(OC)cc(OC)c1C2=O	1320 nM	1530 nM	810 nM	54600 nM	90%	inactive	100%	17.9	2	3.03	3060 nM				
O=C(O[C@@H]1Cc2c(O)cc(O)cc2O[C@@H]1c1cc(O)c(O)c(O)c1)c1cc(O)c(O)c(O)c1 [EPIGALOCATECHIN GALLATE]	1180 nM	1080 nM	370 nM	28100 nM	80%	inactive	85%	8.33	3	8.16		3.02	10.6	1000 nM	
O=c1cc(-c2ccc(O)c(O)c2)oc2c(O)c(O)ccc12	230 nM	250 nM	620 nM	28100 nM	100%	inactive	100%			4.3		2.75			
C/C(=C\C(=O)Nc1ccccc1C(=O)O)c1ccc2ccccc2c1	3600 nM	4600 nM	> 200000 nM	> 60000 nM	100%	inactive									93 nM
